In PubChem BioAssay AID493187 (Sanford-Burnham Center for Chemical Genomics, 2011):
The campaign covered roughly 340,000 compounds. About 190 (0.056%) were called active.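 The calls were made as follows: active = activation of 40% or more at 20 µM, a change of -40% or lower; inactive = the rest.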 Only a selection was taken, and actives are over-represented in it overall.

target: Hexokinase HKDC1 (Homo sapiens) (UniProt Q2TB90); assay: HKDC1 hexokinase activators, primary screen, biochemical, fluorescence, uHTS (AID 493187); details: recombinant HKDC1, G6PDH/diaphorase resazurin fluorescence; at 20 µM; hits give low values
Method in brief: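 Material – in-house human HKDC1 enzyme, G6PDH and diaphorase coupling enzymes · Input – HKDC1 at 5 µg/mL final · Buffer or medium – pH 8.0 Tris with MgCl2 · Dosing – single compound dose of 20 µM, 1% DMSO final · Incubation – 90 min, room temperature · Technique – resorufin fluorescence from 100 µM resazurin, NADP 1 mM, Ex 525/Em 613 nm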

Chain of Hexokinase HKDC1 (Homo sapiens) (Q2TB90 whole entry, looked up): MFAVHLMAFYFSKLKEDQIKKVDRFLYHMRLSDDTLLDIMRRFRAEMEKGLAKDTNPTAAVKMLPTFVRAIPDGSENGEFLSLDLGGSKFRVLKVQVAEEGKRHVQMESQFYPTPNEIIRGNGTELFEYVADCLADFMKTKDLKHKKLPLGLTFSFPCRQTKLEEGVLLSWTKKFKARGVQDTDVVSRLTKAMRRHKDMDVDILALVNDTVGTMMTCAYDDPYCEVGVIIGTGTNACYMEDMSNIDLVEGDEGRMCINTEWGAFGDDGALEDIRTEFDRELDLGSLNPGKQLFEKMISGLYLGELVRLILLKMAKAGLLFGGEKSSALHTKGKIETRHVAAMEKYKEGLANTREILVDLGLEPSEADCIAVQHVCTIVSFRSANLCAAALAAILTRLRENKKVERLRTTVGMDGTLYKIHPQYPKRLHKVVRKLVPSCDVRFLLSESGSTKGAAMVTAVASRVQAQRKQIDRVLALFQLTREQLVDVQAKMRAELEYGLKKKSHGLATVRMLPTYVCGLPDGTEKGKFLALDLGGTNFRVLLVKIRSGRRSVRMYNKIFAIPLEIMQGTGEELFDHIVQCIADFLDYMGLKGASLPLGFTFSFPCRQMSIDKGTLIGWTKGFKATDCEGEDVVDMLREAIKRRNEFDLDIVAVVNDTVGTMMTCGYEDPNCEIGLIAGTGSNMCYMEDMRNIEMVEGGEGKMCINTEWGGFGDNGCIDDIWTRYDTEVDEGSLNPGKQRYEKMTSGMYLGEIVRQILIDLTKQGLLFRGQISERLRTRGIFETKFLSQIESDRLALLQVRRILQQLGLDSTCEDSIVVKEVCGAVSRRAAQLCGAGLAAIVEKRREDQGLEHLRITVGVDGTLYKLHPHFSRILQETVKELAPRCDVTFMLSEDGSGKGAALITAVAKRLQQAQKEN

Activity change, negative = activation, active:
Cc1ccc(Nc2nc(-c3sc(NC(=O)c4ccccc4)nc3C)cs2)cc1 -77.6%
Clc1cccc(N=C2NN=C(c3ccc4c(c3)OCCO4)CS2)c1 -169%
CC(=O)/C(=N\Nc1ccc(Cl)cc1Cl)Sc1cccc2cccnc12 -40.8%
CCc1ccc2c(c1)C1(NN=C(c3ccccc3)S1)C(=O)N2 (stereo not drawn) -48.1%
C[N+](C)(CCCCCC[N+](C)(C)CCCN1C(=O)c2cccc3cccc(c23)C1=O)CCCN1C(=O)c2cccc3cccc(c23)C1=O -66.9%
O=C(CSc1cccc2cccnc12)N/N=C/c1cccnc1 -52.6%
Cc1ccc2oc(=O)c3cnn(CC(=O)N4CCCCCC4)c3c2c1 -44.7%
Cc1cc(C2=NNC(=Nc3ccc(S(=O)(=O)N4CCOCC4)cc3)SC2)c(C)n1CC1CCCO1 (stereo not drawn) -70%

Activity change, negative = activation, inactive:
O=S(=O)(Nc1ccc(O)c2ccccc12)c1ccc(OC(F)(F)F)cc1 52%
COc1ccc(N(CC(=O)N/N=C/c2cccc3c2OCCO3)S(=O)(=O)c2ccc(NC(C)=O)cc2)cc1 38.1%
O=c1[nH]c2ccccc2n2c(-c3ccccc3)nnc12 46.7%
COc1ccc(NC(=O)CSc2ccc(-c3ccco3)nn2)c(OC)c1 47.3%
CC(C)(C)Nc1c(N)c(=O)oc2ccccc12 44.6%
CC(=O)N(C1=C(Cl)C(=O)c2ccccc2C1=O)c1ccc(C(=O)O)cc1 52.2%
Cc1cc(C(=O)CCl)c(C)n1CC1COc2ccccc2O1 (stereo not drawn) 38.2%
O=C1C(Cl)=C(Oc2ccccc2)C(=O)c2ccccc21 65.2%
CCn1cc(C(=O)NCc2ccc3c(c2)OCO3)c2cc(OC)c(OC)cc2c1=O 37.8%
CCCc1nc2oc3c(OCC)ncnc3c2c2c1COC(C)(C)C2 37.7%
O=c1ccc2c(-c3ccccc3S(=O)(=O)O)c3ccc(O)c(O)c3oc-2c1O 38.4%
CCOC(=O)C1=C(c2ccc(OC)cc2)C(=O)c2ccccc2C1=O 81.4%
O=C(NC1=CC(=O)c2ccccc2C1=O)c1ccccc1 54.1%
CN1c2ccc(C=O)c3c(C=O)ccc(c23)N(C)C1(C)C 36.4%
CCOC(=O)CSc1nc2ccc(C)cc2n2cnnc12 53%
COc1ccc2c(c1)c(=Cc1ccc(N(C)C)cc1)c1cc(-c3ccccc3)[n+](C)n12 43.2%
COc1ccc(C(CCN(Cc2ccc(OC)c(OC)c2)C(=O)CCl)c2ccccc2)cc1 (stereo not drawn) 35.4%
CCC(=C/c1sc2ccc3ccccc3c2[n+]1C)/C=C1\Sc2ccc3ccccc3c2N1C 45%
O=C(c1cccnc1)N(c1cc2sc(=O)oc2c2ccccc12)S(=O)(=O)c1ccccc1 38.2%
Nc1ccc2nc3c(=O)[nH]c(=S)[nH]c3nc2c1 69.9%
